Results: ChEMBL document CHEMBL1133502, “Thio- and oxoflavopiridols, cyclin-dependent kinase 1-selective inhibitors: synthesis and biological effects” (J Med Chem, 2000)

Assays:
[1] = Inhibition of PKA kinase; set-up: species or system Bos taurus
In short: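 Bovine heart PKA (2 units) with 500 ng GST-TK fusion substrate and 25 μM [32P]ATP, in 50 mM Tris pH 7.5, 10 mM MgCl2. Incubated 1 h at 30 °C. Read-out by TCA precipitation.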

Protein kinase C (PKC) = experiment: Inhibition of rat brain PKC kinase
In short: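 Commercial PKC assay system run at 20 μM ATP. Read-out by spotting onto p81 phosphocellulose.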

[2] = Inhibition of Mitogen-activated protein kinase; set-up: species or system Xenopus laevis
[3] = molecular target: Epidermal growth factor receptor (Homo sapiens, UniProt P00533); experiment: Inhibition of Epidermal growth factor receptor
[4] = molecular target: Cyclin-dependent kinase 1/cyclin B1 (Homo sapiens, UniProt P06493); type: protein-complex assay
[5] = molecular target: Cyclin-dependent kinase 4/cyclin D1 (Homo sapiens, UniProt P11802); experiment: Inhibition of Cyclin-dependent kinase 4-cyclin D1; type: protein-complex assay
[6] = molecular target: Cyclin-dependent kinase 2/cyclin E (Homo sapiens, UniProt P24941); experiment: Inhibition of Cyclin-dependent kinase 2-cyclin E; type: protein-complex assay
[7] = Inhibition of Cyclin-dependent kinase 1-cyclin A; set-up: species or system Homo sapiens
A2780 = experiment: cells; conditions: Homo sapiens
[8] = molecular target: Cyclin-dependent kinase 2/cyclin A (Homo sapiens, UniProt P24941); experiment: Inhibition of Cyclin-dependent kinase 2-cyclin A; type: protein-complex assay
HCT-116 = experiment: cells; conditions: Homo sapiens
PC-3 = experiment: cells; conditions: Homo sapiens
MIA PaCa-2 = experiment: cells; conditions: Homo sapiens

Sequence of Cyclin-dependent kinase 1/cyclin B1 (P06493 whole entry): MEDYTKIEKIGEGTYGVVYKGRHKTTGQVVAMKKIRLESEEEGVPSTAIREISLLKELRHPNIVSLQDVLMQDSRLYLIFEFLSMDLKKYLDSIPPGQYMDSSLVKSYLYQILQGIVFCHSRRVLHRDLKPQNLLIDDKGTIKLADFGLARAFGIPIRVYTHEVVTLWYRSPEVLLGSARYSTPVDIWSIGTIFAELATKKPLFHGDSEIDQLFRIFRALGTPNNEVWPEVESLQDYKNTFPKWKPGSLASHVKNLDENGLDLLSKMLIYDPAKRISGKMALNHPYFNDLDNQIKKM
Sequence of Cyclin-dependent kinase 1/cyclin B1 (P14635 whole entry, further chain): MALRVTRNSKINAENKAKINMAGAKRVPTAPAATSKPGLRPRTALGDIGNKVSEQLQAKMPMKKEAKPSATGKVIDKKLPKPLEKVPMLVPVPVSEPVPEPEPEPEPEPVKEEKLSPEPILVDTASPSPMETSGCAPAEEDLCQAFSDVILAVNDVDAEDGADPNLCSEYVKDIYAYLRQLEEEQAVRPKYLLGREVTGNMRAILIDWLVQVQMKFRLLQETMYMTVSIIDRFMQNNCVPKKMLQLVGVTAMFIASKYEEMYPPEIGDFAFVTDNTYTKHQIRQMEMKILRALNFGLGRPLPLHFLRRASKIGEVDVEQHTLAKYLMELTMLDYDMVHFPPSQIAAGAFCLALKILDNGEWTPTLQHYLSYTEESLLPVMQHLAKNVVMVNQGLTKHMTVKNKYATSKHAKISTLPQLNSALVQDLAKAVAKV
Sequence of Epidermal growth factor receptor (P00533 whole entry): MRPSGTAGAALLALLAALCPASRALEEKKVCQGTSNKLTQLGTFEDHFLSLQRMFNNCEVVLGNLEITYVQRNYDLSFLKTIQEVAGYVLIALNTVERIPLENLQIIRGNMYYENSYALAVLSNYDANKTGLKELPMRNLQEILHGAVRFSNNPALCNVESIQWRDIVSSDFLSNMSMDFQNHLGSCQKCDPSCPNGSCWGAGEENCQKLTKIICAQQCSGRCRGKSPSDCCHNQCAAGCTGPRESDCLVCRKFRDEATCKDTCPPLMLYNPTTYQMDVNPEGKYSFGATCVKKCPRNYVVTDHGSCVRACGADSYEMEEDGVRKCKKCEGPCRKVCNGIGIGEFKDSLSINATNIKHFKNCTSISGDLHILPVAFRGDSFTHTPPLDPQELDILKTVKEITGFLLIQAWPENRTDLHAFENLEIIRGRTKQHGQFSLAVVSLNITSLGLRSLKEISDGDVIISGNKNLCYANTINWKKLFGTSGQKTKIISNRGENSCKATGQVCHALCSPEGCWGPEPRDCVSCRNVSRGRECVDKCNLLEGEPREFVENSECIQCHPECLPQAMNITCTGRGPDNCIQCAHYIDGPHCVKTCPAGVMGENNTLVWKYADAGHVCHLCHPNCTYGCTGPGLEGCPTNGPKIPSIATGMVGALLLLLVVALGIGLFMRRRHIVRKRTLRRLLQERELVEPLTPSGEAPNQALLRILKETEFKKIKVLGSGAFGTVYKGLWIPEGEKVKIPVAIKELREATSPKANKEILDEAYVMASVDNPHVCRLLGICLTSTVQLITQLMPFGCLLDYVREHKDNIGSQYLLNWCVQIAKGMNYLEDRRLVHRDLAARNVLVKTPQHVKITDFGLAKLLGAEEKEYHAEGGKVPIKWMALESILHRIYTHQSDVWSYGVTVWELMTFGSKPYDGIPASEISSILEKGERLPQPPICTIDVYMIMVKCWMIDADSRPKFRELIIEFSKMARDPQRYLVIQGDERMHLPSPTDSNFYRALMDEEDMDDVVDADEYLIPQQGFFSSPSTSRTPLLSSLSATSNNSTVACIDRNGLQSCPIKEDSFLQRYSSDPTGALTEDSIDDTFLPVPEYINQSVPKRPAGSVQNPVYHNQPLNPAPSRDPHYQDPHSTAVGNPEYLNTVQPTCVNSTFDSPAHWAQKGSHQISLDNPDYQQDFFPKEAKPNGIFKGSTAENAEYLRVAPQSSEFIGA
Sequence of Cyclin-dependent kinase 4/cyclin D1 (P11802 whole entry): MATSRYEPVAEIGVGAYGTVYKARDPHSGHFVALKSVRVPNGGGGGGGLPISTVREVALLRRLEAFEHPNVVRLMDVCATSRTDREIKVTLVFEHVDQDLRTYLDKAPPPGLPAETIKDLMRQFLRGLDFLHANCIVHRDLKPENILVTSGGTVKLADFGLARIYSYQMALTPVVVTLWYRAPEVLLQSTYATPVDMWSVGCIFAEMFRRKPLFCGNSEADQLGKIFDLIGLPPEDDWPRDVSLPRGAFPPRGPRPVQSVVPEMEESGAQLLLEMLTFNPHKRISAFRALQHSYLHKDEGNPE
Sequence of Cyclin-dependent kinase 4/cyclin D1 (P24385 whole entry, further chain): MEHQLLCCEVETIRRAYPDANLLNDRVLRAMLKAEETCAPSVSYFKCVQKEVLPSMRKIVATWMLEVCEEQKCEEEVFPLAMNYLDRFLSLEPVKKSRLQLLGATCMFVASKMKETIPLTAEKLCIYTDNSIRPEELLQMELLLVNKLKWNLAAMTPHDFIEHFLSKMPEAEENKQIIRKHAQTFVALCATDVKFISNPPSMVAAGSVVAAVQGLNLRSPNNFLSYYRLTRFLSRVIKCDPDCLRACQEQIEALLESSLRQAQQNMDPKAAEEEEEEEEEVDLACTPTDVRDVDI

| IC50 [1] | IC50 (Protein kinase C (PKC)) | IC50 [2] | IC50 [4] | IC50 [5] | IC50 [6] | Structure (SMILES) | other results |
| --- | --- | --- | --- | --- | --- | --- | --- |
| > 50 µM | > 50 µM | > 25 µM |  |  |  | CN1CC[C@H](c2c(O)cc(O)c3c(=O)cc(Oc4ccccc4Cl)oc23)[C@H](O)C1 | IC50 [3]: > 50 µM |
|  |  |  | 0.44 µM | 4.1 µM | 6.59 µM | CN1CCC(c2c(O)cc(O)c3c(=O)cc(Sc4ccccc4)oc23)C(O)C1 (racemic) |  |
|  |  |  | 0.08 µM | 2.07 µM | 1.07 µM | CN1CCC(c2c(O)cc(O)c3c(=O)cc(SC(C)(C)C)oc23)C(O)C1 (racemic) |  |
|  |  |  | 16.3 µM | > 25 µM | > 25 µM | CN1CCC(c2c(O)cc(O)c3c(O)c/c(=N\c4ccccc4)oc23)C(O)C1 (racemic) |  |
|  |  |  | 2.5 µM | 3.7 µM | 9.69 µM | CN1CCC(c2c(O)cc(O)c3c(=O)cc(N4CCCCC4)oc23)C(O)C1 (racemic) |  |
|  |  |  | 0.46 µM | 2.06 µM | 3.93 µM | CCSc1cc(=O)c2c(O)cc(O)c(C3CCN(C)CC3O)c2o1 (racemic) |  |
| > 50 µM | 14 µM | 19 µM |  |  |  | CN1CC[C@H](c2c(O)cc(O)c3c(=O)cc(-c4ccccc4Cl)oc23)[C@H](O)C1 [ALVOCIDIB] | IC50 [7]: 0.05 µM |

The remaining lines, values behind:

| Structure (SMILES) | IC50 [1] | IC50 (Protein kinase C (PKC)) | IC50 [2] | IC50 [4] | IC50 [5] | IC50 [6] | other results |
| --- | --- | --- | --- | --- | --- | --- | --- |
| Cn1cnc2c(NCc3ccccc3)nc(NCCO)nc21 [OLOMOUCINE] | 2000 µM | 1000 µM | 30 µM |  |  |  |  |
| Cc1cc(C)nc(Sc2cc(=O)c3c(O)cc(O)c(C4CCN(C)CC4O)c3o2)n1 (racemic) |  |  |  | 6.4 µM | 82.5 µM | 40.4 µM |  |
| CN1CC[C@H](c2c(O)cc(O)c3c(=O)cc(Sc4ccccc4Cl)oc23)[C@H](O)C1 (stereo in doubt; 16) | > 50 µM | 16.1 µM | > 25 µM | 0.11 µM | 16.2 µM | 2.1 µM | IC50 [7]: 0.16 µM; IC50 (A2780): 0.87 µM; IC50 [8]: 1.5 µM; IC50 (HCT-116): 0.21 µM; IC50 (PC-3): 0.02 µM; IC50 [3]: > 50 µM; IC50 (MIA PaCa-2): 0.03 µM |
| COC(=O)[C@@]1(Cc2ccc(O)c(CC=C(C)C)c2)OC(=O)C(O)=C1c1ccc(O)cc1 [BUTYROLACTONE I] | 260 µM | 160 µM | 94 µM |  | 1000 µM |  | IC50 [3]: 590 µM |
| CN1CC[C@H](c2c(O)cc(O)c3c(=O)cc(Sc4ccccc4Cl)oc23)[C@H](O)C1 (stereo in doubt; 21) |  |  |  | 6.1 µM | > 25 µM | 4.4 µM |  |
